Assay results published in ChEMBL document CHEMBL1806456, “Chemistry of ecteinascidins. Part 3: preparation of 2'-N-acyl derivatives of ecteinascidin 770 and evaluation of cytotoxicity” (Bioorg Med Chem, 2011).

Columns and labels:
Format in all cases: functional, cell-based
HCT-116 = assay: Cytotoxicity against human HCT116 cells after 4 days by MTT assay; conditions: HCT-116, 96 h
How it was run: (§1)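 Cells seeded as single-cell suspension, 2 × 10³ cells/well, onto serially diluted compounds in microplates; cultured 4 d. Viable cells counted with a cell counting kit. IC50 taken as concentration giving 50% growth inhibition relative to untreated control.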

QG-56 = assay: Cytotoxicity against human QG56 cells after 4 days by MTT assay; conditions: QG-56, 96 h; how it was run: as §1
DU-145 = assay: Cytotoxicity against human DU145 cells after 4 days by MTT assay; conditions: DU-145, 96 h; how it was run: as §1

Structure (SMILES)	IC50 (HCT-116)	IC50 (QG-56)	IC50 (DU-145)
COc1cc2c(cc1O)CCN(C(=O)c1c[nH]c3ccccc13)[C@]21CS[C@@H]2c3c(OC(C)=O)c(C)c4c(c3[C@@H](COC1=O)N1[C@@H]2[C@H]2c3c(cc(C)c(OC)c3O)C[C@@H]([C@@H]1C#N)N2C)OCO4	0.00016 µM	0.00046 µM	0.00045 µM
C=CCOc1cc2c(cc1OC)[C@@]1(CS[C@@H]3c4c(OC(C)=O)c(C)c5c(c4[C@@H](COC1=O)N1[C@@H]3[C@H]3c4c(cc(C)c(OC)c4OCC=C)C[C@@H]([C@@H]1C#N)N3C)OCO5)NCC2	0.054 µM	0.16 µM	0.1 µM
C=CCOc1cc2c(cc1OC)[C@@]1(CS[C@@H]3c4c(OC(C)=O)c(C)c5c(c4[C@@H](COC1=O)N1[C@@H]3[C@H]3c4c(cc(C)c(OC)c4O)C[C@@H]([C@@H]1C#N)N3C)OCO5)NCC2	0.0024 µM	0.012 µM	0.0071 µM
C=CCOc1cc2c(cc1OC)[C@@]1(CS[C@@H]3c4c(OC(C)=O)c(C)c5c(c4[C@@H](COC1=O)N1[C@@H]3[C@H]3c4c(cc(C)c(OC)c4OCC=C)C[C@@H]([C@@H]1C#N)N3C)OCO5)N(CC=C)CC2	0.62 µM	> 1 µM	> 1 µM
C=CCN1CCc2cc(O)c(OC)cc2[C@@]12CS[C@@H]1c3c(OC(C)=O)c(C)c4c(c3[C@@H](COC2=O)N2[C@@H]1[C@H]1c3c(cc(C)c(OC)c3O)C[C@@H]([C@@H]2C#N)N1C)OCO4	0.0005 µM	0.0018 µM	0.0012 µM
C=CCOc1cc2c(cc1OC)[C@@]1(CS[C@@H]3c4c(OC(C)=O)c(C)c5c(c4[C@@H](COC1=O)N1[C@@H]3[C@H]3c4c(cc(C)c(OC)c4OCC=C)C[C@@H]([C@@H]1C#N)N3C)OCO5)N(C(=O)c1c[nH]c3ccccc13)CC2	0.00045 µM	> 1 µM	> 1 µM
C=CCOc1cc2c(cc1OC)[C@@]1(CS[C@@H]3c4c(OC(C)=O)c(C)c5c(c4[C@@H](COC1=O)N1[C@@H]3[C@H]3c4c(cc(C)c(OC)c4OCC=C)C[C@@H]([C@@H]1C#N)N3C)OCO5)N(C(=O)c1ccccc1)CC2	0.19 µM	0.69 µM	0.54 µM
C=CCOc1cc2c(cc1OC)[C@@]1(CS[C@@H]3c4c(OC(C)=O)c(C)c5c(c4[C@@H](COC1=O)N1[C@@H]3[C@H]3c4c(cc(C)c(OC)c4OCC=C)C[C@@H]([C@@H]1C#N)N3C)OCO5)N(C(=O)c1ccc([N+](=O)[O-])cc1)CC2	0.26 µM	0.79 µM	0.59 µM
C=CCOc1cc2c(cc1OC)[C@@]1(CS[C@@H]3c4c(OC(C)=O)c(C)c5c(c4[C@@H](COC1=O)N1[C@@H]3[C@H]3c4c(cc(C)c(OC)c4OCC=C)C[C@@H]([C@@H]1C#N)N3C)OCO5)N(C(=O)c1cccc([N+](=O)[O-])c1)CC2	0.18 µM	0.52 µM	0.27 µM
C=CCOc1cc2c(cc1OC)[C@@]1(CS[C@@H]3c4c(OC(C)=O)c(C)c5c(c4[C@@H](COC1=O)N1[C@@H]3[C@H]3c4c(cc(C)c(OC)c4OCC=C)C[C@@H]([C@@H]1C#N)N3C)OCO5)N(C(=O)c1ccncc1)CC2	0.28 µM	0.79 µM	0.59 µM
C=CCOc1cc2c(cc1OC)[C@@]1(CS[C@@H]3c4c(OC(C)=O)c(C)c5c(c4[C@@H](COC1=O)N1[C@@H]3[C@H]3c4c(cc(C)c(OC)c4OCC=C)C[C@@H]([C@@H]1C#N)N3C)OCO5)N(C(=O)c1cccnc1)CC2	0.39 µM	> 1 µM	0.68 µM
C=CCOc1cc2c(cc1OC)[C@@]1(CS[C@@H]3c4c(OC(C)=O)c(C)c5c(c4[C@@H](COC1=O)N1[C@@H]3[C@H]3c4c(cc(C)c(OC)c4OCC=C)C[C@@H]([C@@H]1C#N)N3C)OCO5)N(C(=O)c1ccnc3ccccc13)CC2	0.31 µM	0.42 µM	0.42 µM
C=CCOc1cc2c(cc1OC)[C@@]1(CS[C@@H]3c4c(OC(C)=O)c(C)c5c(c4[C@@H](COC1=O)N1[C@@H]3[C@H]3c4c(cc(C)c(OC)c4OCC=C)C[C@@H]([C@@H]1C#N)N3C)OCO5)N(C(=O)c1cccc3ncccc13)CC2	0.32 µM	0.64 µM	0.55 µM
C=CCOc1cc2c(cc1OC)[C@@]1(CS[C@@H]3c4c(OC(C)=O)c(C)c5c(c4[C@@H](COC1=O)N1[C@@H]3[C@H]3c4c(cc(C)c(OC)c4OCC=C)C[C@@H]([C@@H]1C#N)N3C)OCO5)N(C(=O)c1ccc3ncccc3c1)CC2	0.15 µM	0.26 µM	0.18 µM
C=CCOc1cc2c(cc1OC)[C@@]1(CS[C@@H]3c4c(OC(C)=O)c(C)c5c(c4[C@@H](COC1=O)N1[C@@H]3[C@H]3c4c(cc(C)c(OC)c4OCC=C)C[C@@H]([C@@H]1C#N)N3C)OCO5)N(C(=O)c1ccc(Br)cc1)CC2	0.48 µM	> 1 µM	0.73 µM
